# Data from ChEMBL document CHEMBL1949521, “Discovery of CC-930, an orally active anti-fibrotic JNK inhibitor” (Bioorg Med Chem Lett, 2012).
# Assays:
# [1] = Oral bioavailability in dog at 10 mg/kg; type: ADME, organism-based, Canis lupus familiaris; settings: in vivo
# Outline: (§1)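 Oral dose of 10 mg/kg given as a suspension in aqueous 0.5% CMC/0.25% Tween 80. Plasma AUC, Cmax and Tmax were taken from the oral arm. Bioavailability was derived against the intravenous arm in the same species.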
# [2] = target: Mitogen-activated protein kinase 14 (Homo sapiens, UniProt Q16539); test: Inhibition of p38alpha using myelin basic protein as substrate preincubated for 15 mins prior ATP addition measured after 60 mins by scintillation counting
# [3] = target: Mitogen-activated protein kinase 8 (Homo sapiens, UniProt P45983); test: Inhibition of hexa-His-tagged JNK1 expressed in baculoviral system using GST-tagged c-Jun as substrate preincubated for 15 mins prior ATP addition measured after 60 mins by scintillation counting
# [4] = Clearance in rat at 2 mg/kg, iv; type: ADME, organism-based; parameters: dose 2 mg/kg, route intravenous; settings: in vivo
# Outline: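 Rats dosed intravenously at 2 mg/kg in a solution of 5% DMA and 30% PEG 400.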
# [5] = target: c-Jun N-terminal kinase, JNK (Homo sapiens, UniProt P45983+P53779+P45984); test: Inhibition of JNK-mediated GST tagged c-Jun phosphorylation in human Jurkat T cells compound treated for 30 mins prior anisomycin stimulation measured after 40 mins by fluorescence spectrophotometry; type: cell-based
# [6] = AUC in po dosed rat; type: ADME, organism-based; settings: plasma
# [7] = Oral bioavailability in rat; type: ADME, organism-based; settings: in vivo
# Rattus norvegicus = test: Antiinflammatory activity in CD rat assessed as inhibition of LPS-stimulated TNFalpha production at 30 mg/kg, po administered 1 hr prior LPS challenge measured after 90 mins by ELISA; type: functional
# Outline: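 Acute PK-PD model in rats: compound given by oral gavage at 10 or 30 mg/kg, then lipopolysaccharide injected, and plasma TNF-alpha release measured.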
# [8] = AUC in rat at 10 mg/kg, po; type: ADME, organism-based; parameters: dose 10 mg/kg, route oral; settings: plasma; outline: as §1
# Sequence of Mitogen-activated protein kinase 14 (Q16539 whole entry): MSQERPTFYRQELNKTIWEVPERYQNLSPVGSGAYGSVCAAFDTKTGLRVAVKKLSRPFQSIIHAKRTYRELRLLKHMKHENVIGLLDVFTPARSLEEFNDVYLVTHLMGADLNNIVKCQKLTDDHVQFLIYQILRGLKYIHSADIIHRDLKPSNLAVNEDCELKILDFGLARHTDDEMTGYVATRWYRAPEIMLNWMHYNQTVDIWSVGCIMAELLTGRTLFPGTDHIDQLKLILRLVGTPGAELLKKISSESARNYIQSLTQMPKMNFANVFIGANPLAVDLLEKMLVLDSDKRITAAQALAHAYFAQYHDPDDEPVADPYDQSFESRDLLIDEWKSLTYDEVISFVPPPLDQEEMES
# Sequence of Mitogen-activated protein kinase 8 (P45983 whole entry): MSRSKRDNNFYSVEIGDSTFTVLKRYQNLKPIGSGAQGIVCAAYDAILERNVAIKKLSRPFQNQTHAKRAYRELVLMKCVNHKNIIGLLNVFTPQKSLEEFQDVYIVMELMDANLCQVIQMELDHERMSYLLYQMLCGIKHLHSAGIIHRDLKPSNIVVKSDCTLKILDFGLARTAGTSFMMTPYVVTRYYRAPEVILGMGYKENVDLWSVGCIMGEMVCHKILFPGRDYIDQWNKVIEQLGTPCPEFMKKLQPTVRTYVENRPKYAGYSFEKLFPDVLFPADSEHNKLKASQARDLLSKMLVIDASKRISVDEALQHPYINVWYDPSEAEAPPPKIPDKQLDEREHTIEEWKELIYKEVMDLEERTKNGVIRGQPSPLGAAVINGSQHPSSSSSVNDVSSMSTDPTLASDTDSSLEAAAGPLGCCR
SMILES,bioavailability [1],IC50 [2],IC50 [3],clearance [4],IC50 [5],AUC [6],bioavailability [7],inhibition in vivo at 30 mg/kg (Rattus norvegicus),AUC [8]
CC(C)Nc1ncc2nc(Nc3c(F)cc(F)cc3F)n([C@H]3CC[C@@H](C(=O)NC4CC4)CC3)c2n1,20%,6200 nM,79 nM,31 mL/min/kg,200 nM,4.7 µM·h,42%,92%,
N[C@H]1CC[C@H](Nc2ncc3nc(Nc4ccc(F)cc4F)n(C4CCCC4)c3n2)CC1,,,,66 mL/min/kg,,,8%,,0.36 µM·h
CS(=O)(=O)N[C@H]1CC[C@H](Nc2ncc3nc(Nc4ccc(F)cc4F)n(C4CCOCC4)c3n2)CC1,,860 nM,880 nM,,,,,,
C[C@]1(O)CC[C@H](Nc2ncc3nc(Nc4ccc(F)cc4F)n(C4CCOCC4)c3n2)CC1,,> 3000 nM,1200 nM,,2500 nM,,,,
CC(C)Nc1ncc2nc(Nc3c(F)cc(F)cc3F)n([C@H]3CC[C@@H](C(N)=O)CC3)c2n1,,160 nM,120 nM,25 mL/min/kg,200 nM,5 µM·h,32%,96%,
O[C@H]1CC[C@H](Nc2ncc3nc(Nc4ccc(F)cc4F)n(C4CCCC4)c3n2)CC1,,560 nM,120 nM,59 mL/min/kg,440 nM,,68%,,2.7 µM·h
CC(C)Nc1ncc2nc(Nc3c(F)cc(F)cc3F)n([C@H]3CC[C@@H](C(=O)N4CCOCC4)CC3)c2n1,,6400 nM,63 nM,26 mL/min/kg,230 nM,2.4 µM·h,20%,58%,
O[C@H]1CC[C@H](Nc2ncc3nc(Nc4ccc(F)cc4F)n(C4CCOCC4)c3n2)CC1,,2700 nM,390 nM,21 mL/min/kg,860 nM,,70%,,12 µM·h
